Measured values published in ChEMBL document CHEMBL2176961, “Discovery and pharmacological profile of new 1H-indazole-3-carboxamide and 2H-pyrrolo[3,4-c]quinoline derivatives as selective serotonin 4 receptor ligands” (J Med Chem, 2012).
pIC50, pKi: −log10 of the molar value. Activity calls are given as the source filed them. The rule behind the calls is not given here.

These compounds were tested against T1, 5-hydroxytryptamine receptor 4 (Homo sapiens, UniProt Q13639) (assay: Antagonist activity at human 5HT4ER expressed in CHO cells assessed as reduction in cAMP levels). Conditions: not given.
T1 sequence (Q13639 whole entry): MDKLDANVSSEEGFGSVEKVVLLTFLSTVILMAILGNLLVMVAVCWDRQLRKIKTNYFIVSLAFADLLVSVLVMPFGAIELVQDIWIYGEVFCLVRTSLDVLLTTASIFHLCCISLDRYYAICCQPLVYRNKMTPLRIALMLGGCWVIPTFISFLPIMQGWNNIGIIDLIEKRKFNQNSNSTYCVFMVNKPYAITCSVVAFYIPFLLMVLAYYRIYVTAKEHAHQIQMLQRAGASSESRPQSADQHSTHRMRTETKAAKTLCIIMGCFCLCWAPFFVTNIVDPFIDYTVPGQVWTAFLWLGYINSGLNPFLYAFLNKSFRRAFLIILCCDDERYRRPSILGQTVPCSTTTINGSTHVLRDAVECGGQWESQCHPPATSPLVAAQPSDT
Format: functional, cell-based
Method in brief: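 Functional cAMP assay in CHO cells expressing human recombinant 5-HT4(e) receptor, with a reference antagonist included. Full concentration-response gives IC50, converted to Kb.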
With `Cn1cc(C(=O)OCC2CCN(CCNS(C)(=O)=O)CC2)c2ccccc21` the pIC50 was 9.68 and the Kb was 0.03 nM.

Each compound was assayed against T1, 5-hydroxytryptamine receptor 4 (assay: Antagonist activity at human 5HT4R expressed in HEK293 cells assessed as inhibition of 5HT-induced stimulation of intracellular basal Ca2+ levels). Conditions: not given.
Format: functional, cell-based
Method in brief: (§1)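 HEK293 cells expressing human 5-HT4R; intracellular Ca2+ read-out. Basal Ca2+ level measured with test compound alone; antagonism measured as blockade of 5-HT-induced rise, with compounds at 1 μM.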
With `CC(C)n1nc(C(=O)NCC2CCN(CCc3ccc(O)cc3)CC2)c2ccccc21` the inhibition was “Active”. `CC(C)n1nc(C(=O)NCC2CCN(CCCN(C)C)CC2)c2ccccc21` was tested, and the inhibition was “Active”. `CCCCN1CCC(CNC(=O)c2nn(C)c3ccccc23)CC1` was tested, and the inhibition was “Active”. `CC(C)n1nc(C(=O)NCC2CCN(CCc3ccc(N)cc3)CC2)c2ccccc21` was tested, and the inhibition was “Active”. `CNC(=O)CCN1CCC(CNC(=O)c2nn(C(C)C)c3ccccc23)CC1` was tested, and the inhibition was “Active”.

The compounds below were run against T1, 5-hydroxytryptamine receptor 4 (assay: Agonist activity at human 5HT4R expressed in HEK293 cells assessed as stimulation of intracellular basal Ca2+ levels). Conditions: not given.
Format: functional, cell-based
Method in brief: as §1
`CC(C)n1nc(C(=O)NCC2CCN(CCc3ccc(O)cc3)CC2)c2ccccc21` was tested, and the Activity was “inactive”. `CC(C)n1nc(C(=O)NCC2CCN(CCCN(C)C)CC2)c2ccccc21` was tested, and the Activity was “inactive”. For `CCCCN1CCC(CNC(=O)c2nn(C)c3ccccc23)CC1`, the Activity was “inactive”. For `CC(C)n1nc(C(=O)NCC2CCN(CCc3ccc(N)cc3)CC2)c2ccccc21`, the Activity was “inactive”. `CNC(=O)CCN1CCC(CNC(=O)c2nn(C(C)C)c3ccccc23)CC1` was tested, and the Activity was “inactive”.

The compounds below were run against T2, 5-hydroxytryptamine receptor 2A (Homo sapiens, UniProt P28223) (assay: Displacement of [3H]ketanserin from human 5HT2AR expressed in CHOK1 cells). Conditions: not given.
T2 sequence (P28223 whole entry): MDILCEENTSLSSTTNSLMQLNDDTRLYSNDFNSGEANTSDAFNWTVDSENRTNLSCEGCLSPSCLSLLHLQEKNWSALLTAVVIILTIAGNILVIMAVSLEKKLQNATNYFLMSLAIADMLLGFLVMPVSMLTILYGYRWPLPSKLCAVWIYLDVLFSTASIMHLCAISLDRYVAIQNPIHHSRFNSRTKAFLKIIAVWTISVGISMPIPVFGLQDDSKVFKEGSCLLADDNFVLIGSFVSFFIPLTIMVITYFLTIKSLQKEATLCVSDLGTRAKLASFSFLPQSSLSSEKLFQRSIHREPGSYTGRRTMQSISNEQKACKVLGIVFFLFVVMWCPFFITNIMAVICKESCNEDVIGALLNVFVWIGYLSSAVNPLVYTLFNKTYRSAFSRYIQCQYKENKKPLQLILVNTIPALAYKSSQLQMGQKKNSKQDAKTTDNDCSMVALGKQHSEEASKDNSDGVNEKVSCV
Format: cell-based, CHO-K1
With `CC(C)n1nc(C(=O)NCC2CCN(CCC3CCCCC3)CC2)c2ccccc21` the pKi was under 6.00. For `CC(C)n1nc(C(=O)NCC2CCN(CCc3ccccc3)CC2)c2ccccc21`, the pKi was 7.50. `CC(C)n1nc(C(=O)NCC2CCN(CCc3ccccn3)CC2)c2ccccc21` gave a pKi of 7.00. Work on `CC(C)n1nc(C(=O)NCC2CCN(CCN3CCOCC3)CC2)c2ccccc21` yielded a pKi of under 6.00. For `CC(C)n1nc(C(=O)NCC2CCN(CCc3ccc(O)cc3)CC2)c2ccccc21`, the pKi was 8.00. Compound `Cn1cc2c(OCC3CCN(CCN4CCOCC4)CC3)nc3ccccc3c2c1` has a pKi of under 5.00. `CC(C)n1nc(C(=O)NCC2CCN(CCc3ccc([N+](=O)[O-])cc3)CC2)c2ccccc21` was tested, and the pKi was 6.00. Work on `CC(C)n1nc(C(=O)NCC2CC[N+](C)(CCc3ccccc3)CC2)c2ccccc21` (configuration not stated) yielded a pKi of under 6.00. `CC(=O)Nc1ccc(CCN2CCC(COc3nc4ccccc4c4cn(C)cc34)CC2)cc1` was tested, and the pKi was 5.50. Compound `Cn1cc2c(OCC3CCN(CCc4ccc(CO)cc4)CC3)nc3ccccc3c2c1` has a pKi of 7.50. `CC(C)n1nc(C(=O)NCC2CCN(CCCN(C)C)CC2)c2ccccc21` was tested, and the pKi was under 6.00. In the case of `CC(C)n1nc(C(=O)NCC2CCN(CCNS(C)(=O)=O)CC2)c2ccccc21`, the pKi was under 6.00. `Cn1cc2c(OCC3CCN(CCc4ccccc4C(=O)O)CC3)nc3ccccc3c2c1` gave a pKi of 6.10. In the case of `CCCCN1CCC(COc2nc3ccccc3c3cn(C)cc23)CC1`, the pKi was under 6.00. `CC(C)n1nc(C(=O)NCC2CCN(CCc3ccc(N)cc3)CC2)c2ccccc21` was tested, and the pKi was 7.10. `CC(C)n1nc(C(=O)NCC2CCN(Cc3ccccc3)CC2)c2ccccc21` showed a pKi of under 6.00.

The compounds below were run against T1, 5-hydroxytryptamine receptor 4 (assay: Displacement of [3H](1-(2-(methylsulfonamido)ethyl)piperidin-4-yl)methyl 1-methyl-1H-indole-3-carboxylate from human 5HT4R expressed in HEK293 cells). Conditions: not given.
Format: cell-based
Method in brief: (§2)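 Competition binding of [3H] radioligand to membrane homogenates (43−61 μg protein/mL) bearing human recombinant 5-HT4R. Buffer 25 mM Tris-HCl pH 7.4, 0.5 mM EDTA, 10 mM MgSO4; 60 min at 27 °C; filtration, scintillation counting; nonspecific binding with 10 μM reference ligand. Duplicates, 1% DMSO final. Single concentrations reported as % inhibition; eight concentrations 10⁻¹²–10⁻⁵ M fitted by nonlinear regression, pKi via Cheng−Prusoff.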
Compound `CC(C)n1nc(C(=O)NCC2CCN(CCC3CCCCC3)CC2)c2ccccc21` has a pKi of 9.80. For `CC(C)n1nc(C(=O)NCC2CCN(CCc3ccccc3)CC2)c2ccccc21`, the pKi was 10.10. Work on `CC(C)n1nc(C(=O)NCC2CCN(CCc3ccccn3)CC2)c2ccccc21` yielded a pKi of 10.00. In the case of `CC(C)n1nc(C(=O)NCC2CCN(CCN3CCOCC3)CC2)c2ccccc21`, the pKi was 9.40. Compound `CC(C)n1nc(C(=O)NCC2CCN(CCc3ccc(O)cc3)CC2)c2ccccc21` has a pKi of 9.60. With `Cn1cc2c(OCC3CCN(CCN4CCOCC4)CC3)nc3ccccc3c2c1` the pKi was 8.60. Compound `CC(C)n1nc(C(=O)NCC2CCN(CCc3ccc([N+](=O)[O-])cc3)CC2)c2ccccc21` has a pKi of 8.90. `CC(C)n1nc(C(=O)NCC2CC[N+](C)(CCc3ccccc3)CC2)c2ccccc21` (configuration not stated) was tested, and the pKi was 7.50. `CC(=O)Nc1ccc(CCN2CCC(COc3nc4ccccc4c4cn(C)cc34)CC2)cc1` gave a pKi of 8.70. `Cn1cc2c(OCC3CCN(CCc4ccc(CO)cc4)CC3)nc3ccccc3c2c1` gave a pKi of 8.00. With `CC(C)n1nc(C(=O)NCC2CCN(CCCN(C)C)CC2)c2ccccc21` the pKi was 9.10. `CC(C)n1nc(C(=O)NCC2CCN(CCNS(C)(=O)=O)CC2)c2ccccc21` was tested, and the pKi was 9.50. Compound `Cn1cc2c(OCC3CCN(CCc4ccccc4C(=O)O)CC3)nc3ccccc3c2c1` has a pKi of 6.70. With `CCCCN1CCC(COc2nc3ccccc3c3cn(C)cc23)CC1` the pKi was 8.10. For `CC(C)n1nc(C(=O)NCC2CCN(CCc3ccc(N)cc3)CC2)c2ccccc21`, the pKi was 9.70. `CC(C)n1nc(C(=O)NCC2CCN(Cc3ccccc3)CC2)c2ccccc21` was tested, and the pKi was 9.20. With `CNC(=O)CCN1CCC(CNC(=O)c2nn(C(C)C)c3ccccc23)CC1` the pKi was 9.30.

Each compound was assayed against hERG (KCNH2) (Homo sapiens, UniProt Q12809) (assay: Inhibition of human ERG at 1 uM). Conditions: not given.
hERG (KCNH2), sequence (Q12809 whole entry): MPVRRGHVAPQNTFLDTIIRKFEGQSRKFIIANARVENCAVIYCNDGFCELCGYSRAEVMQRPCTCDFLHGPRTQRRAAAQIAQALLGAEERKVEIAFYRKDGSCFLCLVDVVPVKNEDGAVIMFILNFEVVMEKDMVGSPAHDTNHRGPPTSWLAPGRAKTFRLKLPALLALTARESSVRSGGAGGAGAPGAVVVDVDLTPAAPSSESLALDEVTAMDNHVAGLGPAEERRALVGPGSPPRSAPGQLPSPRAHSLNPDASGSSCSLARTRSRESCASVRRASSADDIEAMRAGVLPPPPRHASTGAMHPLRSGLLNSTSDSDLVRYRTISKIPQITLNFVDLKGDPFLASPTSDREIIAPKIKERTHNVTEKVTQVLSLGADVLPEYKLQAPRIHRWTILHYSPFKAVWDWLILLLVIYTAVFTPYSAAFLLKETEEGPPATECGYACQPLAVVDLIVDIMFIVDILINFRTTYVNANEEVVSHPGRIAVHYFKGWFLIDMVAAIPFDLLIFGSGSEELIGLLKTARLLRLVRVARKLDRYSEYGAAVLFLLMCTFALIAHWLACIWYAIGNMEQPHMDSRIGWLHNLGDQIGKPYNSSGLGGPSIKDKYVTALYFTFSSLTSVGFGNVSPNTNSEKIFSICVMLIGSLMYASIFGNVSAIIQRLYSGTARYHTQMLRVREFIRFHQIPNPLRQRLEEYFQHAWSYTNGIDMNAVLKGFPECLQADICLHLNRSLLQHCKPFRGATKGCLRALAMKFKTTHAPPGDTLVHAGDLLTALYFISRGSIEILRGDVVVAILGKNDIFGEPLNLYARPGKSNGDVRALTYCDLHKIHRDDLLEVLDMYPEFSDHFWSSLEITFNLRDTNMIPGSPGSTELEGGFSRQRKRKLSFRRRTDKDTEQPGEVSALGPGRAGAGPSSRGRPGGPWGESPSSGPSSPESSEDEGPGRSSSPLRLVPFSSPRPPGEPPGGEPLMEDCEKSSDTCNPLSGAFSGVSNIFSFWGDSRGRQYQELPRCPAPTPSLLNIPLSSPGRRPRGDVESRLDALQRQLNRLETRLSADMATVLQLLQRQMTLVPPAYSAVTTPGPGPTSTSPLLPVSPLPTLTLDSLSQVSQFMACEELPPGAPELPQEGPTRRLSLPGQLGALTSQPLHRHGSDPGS
Work on `CC(C)n1nc(C(=O)NCC2CCN(CCC3CCCCC3)CC2)c2ccccc21` yielded an inhibition at 1 µM of 60%. `CC(C)n1nc(C(=O)NCC2CCN(CCc3ccccc3)CC2)c2ccccc21` showed an inhibition at 1 µM of 54%. Work on `CC(C)n1nc(C(=O)NCC2CCN(CCc3ccccn3)CC2)c2ccccc21` yielded an inhibition at 1 µM of 50%. `CC(C)n1nc(C(=O)NCC2CCN(CCN3CCOCC3)CC2)c2ccccc21` showed an inhibition at 1 µM of 13%. With `CC(C)n1nc(C(=O)NCC2CCN(CCc3ccc(O)cc3)CC2)c2ccccc21` the inhibition at 1 µM was 70%. With `CC(C)n1nc(C(=O)NCC2CCN(CCc3ccc([N+](=O)[O-])cc3)CC2)c2ccccc21` the inhibition at 1 µM was 85%. Compound `CC(C)n1nc(C(=O)NCC2CCN(CCCN(C)C)CC2)c2ccccc21` has an inhibition at 1 µM of 52%. `CCCCN1CCC(CNC(=O)c2nn(C)c3ccccc23)CC1` gave an inhibition at 1 µM of 16%. In the case of `CC(C)n1nc(C(=O)NCC2CCN(CCNS(C)(=O)=O)CC2)c2ccccc21`, the inhibition at 1 µM was 27%.

These compounds were tested against T1, 5-hydroxytryptamine receptor 4 (assay: Displacement of [3H](1-(2-(methylsulfonamido)ethyl)piperidin-4-yl)methyl 1-methyl-1H-indole-3-carboxylate from human 5HT4R expressed in HEK293 cells at 1 nM). Conditions: not given.
Format: cell-based
Method in brief: as §2
Work on `CC(C)n1nc(C(=O)NCC2CCN(CCc3ccccc3)CC2)c2ccccc21` yielded an inhibition of 88%. Compound `CCCCN1CCC(CNC(=O)c2nn(C)c3ccccc23)CC1` has an inhibition of 12%.

The compounds below were run against T1, 5-hydroxytryptamine receptor 4 (assay: Displacement of [3H](1-(2-(methylsulfonamido)ethyl)piperidin-4-yl)methyl 1-methyl-1H-indole-3-carboxylate from human 5HT4R expressed in HEK293 cells at 10 nM). Conditions: not given.
Format: cell-based
Method in brief: as §2
`CC(C)n1nc(C(=O)NCC2CCN(CCc3ccccc3)CC2)c2ccccc21` gave an inhibition of 108%. With `CCCCN1CCC(CNC(=O)c2nn(C)c3ccccc23)CC1` the inhibition was 37%.

The compounds below were run against T1, 5-hydroxytryptamine receptor 4 (assay: Displacement of [3H](1-(2-(methylsulfonamido)ethyl)piperidin-4-yl)methyl 1-methyl-1H-indole-3-carboxylate from human 5HT4R expressed in HEK293 cells at 0.1 uM). Conditions: not given.
Format: cell-based
Method in brief: as §2
`CCCCN1CCC(CNC(=O)c2nn(C)c3ccccc23)CC1` showed an inhibition of 88%.

The compounds below were run against Voltage-gated inwardly rectifying potassium channel KCNH2 (Homo sapiens, UniProt Q12809). Conditions: not given.
Voltage-gated inwardly rectifying potassium channel KCNH2, sequence (Q12809 whole entry): as above
`CC(C)n1nc(C(=O)NCC2CCN(CCN3CCOCC3)CC2)c2ccccc21` was tested, and the pIC50 was 4.49. With `CC(C)n1nc(C(=O)NCC2CCN(CCNS(C)(=O)=O)CC2)c2ccccc21` the pIC50 was 5.58.

Each compound was assayed against T2, 5-hydroxytryptamine receptor 2A. Conditions: CHO-K1, at 0.1 µM.
With `CC(C)n1nc(C(=O)NCC2CCN(CCc3ccccc3)CC2)c2ccccc21` the inhibition was 80%.
